The values below come from ChEMBL document CHEMBL5236623, “Designing Selective Drug-like Molecular Glues for the Glucocorticoid Receptor/14-3-3 Protein-Protein Interaction” (J Med Chem, 2022).

Activity calls are given as the source filed them. The calls are words filed in the database; no cut-off is given here.

The species named for data set [1] is Homo sapiens. In words: Stabilization of fluorescently-labeled human GR_pT524 peptide/human 14-3-3 zeta expressed in Escherichia coli BL21 (DE3)STAR competent cells protein-protein interaction assessed as increase in FP signal of 14-3-3/phosphopeptide complex incubated for 1 hr by Fluorescence polarization assay. In short, it runs like this: (§1)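 14-3-3ζ/phosphopeptide fluorescence polarization assay run as a concentration-response. EC1.2 is the compound concentration (μM) giving a 20% rise in FP signal of the 14-3-3/phosphopeptide complex, read from the curve. Triplicate, three independent experiments, errors as standard deviation.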
In general terms: Fluorescence polarisation rises when a labelled molecule tumbles more slowly, as on binding a larger partner.

Data set [2] is filed under the species Homo sapiens. Nature of the data set: Stabilization of fluorescently-labeled human ER_pT594 peptide/human 14-3-3 zeta expressed in Escherichia coli BL21 (DE3)STAR competent cells protein-protein interaction assessed as increase in FP signal of 14-3-3/phosphopeptide complex incubated for 1 hr by Fluorescence polarization assay. The method, boiled down: as §1

Data set [3] is filed under the species Homo sapiens. Nature of the data set: Stabilization of fluorescently-labeled human GR_pT524 peptide/human 14-3-3 zeta expressed in Escherichia coli BL21 (DE3)STAR competent cells protein-protein interaction assessed as fold increase in FP signal of 14-3-3/phosphopeptide complex at […] incubated for 1 hr by Fluorescence polarization assay relative to DMSO.

Data set [4] is filed under the species Homo sapiens. Nature of the data set: Stabilization of fluorescently-labeled human ER_pT594 peptide/human 14-3-3 zeta expressed in Escherichia coli BL21 (DE3)STAR competent cells protein-protein interaction assessed as fold increase in FP signal of 14-3-3/phosphopeptide complex at […] incubated for 1 hr by Fluorescence polarization assay relative to DMSO.

The species named for data set [5] is Homo sapiens. Nature of the data set: Stabilization of human GR_pT524 peptide/6His-tagged human 14-3-3 zeta protein-protein interaction at 1 mM by surface plasmon resonance analysis. (Surface plasmon resonance follows binding to a sensor surface in real time, without labels.)
Data set [6] is filed under the species Homo sapiens. Nature of the data set: Stabilization of fluorescently-labeled human GR_pT524 peptide/human 14-3-3 zeta expressed in Escherichia coli BL21 (DE3)STAR competent cells protein-protein interaction assessed as increase in FP signal of 14-3-3/phosphopeptide complex at […] incubated for 1 hr by Fluorescence polarization assay.
A short description of data set [7]: Apparent permeability across apical to basolateral side in human Caco-2 cells at 10 uM incubated for 2 hrs. The data set is classed as ADME, cell-based. To be noted: caco-2, 2 h.
The target in data set [8] is T1, Glucocorticoid receptor (Homo sapiens) (UniProt P04150).
T1 sequence (whole entry): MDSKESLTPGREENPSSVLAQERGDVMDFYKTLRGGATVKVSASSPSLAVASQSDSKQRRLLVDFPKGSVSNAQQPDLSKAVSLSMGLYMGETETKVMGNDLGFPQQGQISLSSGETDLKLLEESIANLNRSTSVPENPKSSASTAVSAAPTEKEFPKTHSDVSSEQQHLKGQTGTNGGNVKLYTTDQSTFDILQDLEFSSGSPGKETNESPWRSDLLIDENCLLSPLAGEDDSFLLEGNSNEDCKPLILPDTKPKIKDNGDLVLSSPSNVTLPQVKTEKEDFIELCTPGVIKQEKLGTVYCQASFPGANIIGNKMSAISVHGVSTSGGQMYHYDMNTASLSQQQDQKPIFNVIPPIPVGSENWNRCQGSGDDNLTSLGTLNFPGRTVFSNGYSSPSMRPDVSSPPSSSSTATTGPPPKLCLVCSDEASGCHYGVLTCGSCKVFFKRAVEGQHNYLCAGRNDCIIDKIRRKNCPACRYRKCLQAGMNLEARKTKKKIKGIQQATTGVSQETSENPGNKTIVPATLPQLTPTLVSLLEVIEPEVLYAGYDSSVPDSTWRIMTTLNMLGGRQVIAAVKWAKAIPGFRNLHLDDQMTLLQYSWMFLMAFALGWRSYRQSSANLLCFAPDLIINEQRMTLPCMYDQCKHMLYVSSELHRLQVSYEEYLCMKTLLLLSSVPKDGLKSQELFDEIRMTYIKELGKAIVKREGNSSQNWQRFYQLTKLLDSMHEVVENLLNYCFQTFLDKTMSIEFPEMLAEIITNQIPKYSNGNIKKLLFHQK
Nature of the data set: Displacement of [3H]dexamethasone from human glucocorticoid receptor by scintillation based radioligand binding assay. Background: Loss of bound radioactivity is the signal in a displacement assay; it reports binding, not function.

The species entered for data set [9] is Homo sapiens. Nature of the data set: Stabilization of fluorescently-labeled human ER_pT594 peptide/human 14-3-3 zeta expressed in Escherichia coli BL21 (DE3)STAR competent cells protein-protein interaction assessed as increase in FP signal of 14-3-3/phosphopeptide complex at […] incubated for 1 hr by Fluorescence polarization assay.
For data set [10], the species on record is Homo sapiens. Nature of the data set: Selectivity index, ratio of EC20 for stabilization of fluorescently-labeled human GR_pT524 peptide/human 14-3-3 zeta expressed in Escherichia coli BL21 (DE3)STAR competent cells protein-protein interaction to EC20 for stabilization of fluorescently-labeled human ER_pT594 peptide/human 14-3-3 zeta expressed in Escherichia coli BL21 (DE3)STAR competent cells protein-protein interaction.

A word on the EC20: it is the concentration needed for an effect of 20%. Regarding `O=C(C1=C(O)C(=O)N(c2ccc(O)c(C(=O)O)c2)C1c1ccc2c(c1)COC2=O)c1ccccc1` (stereo not drawn), the EC20 in the data set filed under Homo sapiens [1] was found to be 150 µM; in the data set listed under Homo sapiens [2] it was 63 µM. Further, the fold change (FC) in the data set filed under Homo sapiens [3] came out at 1.2; in the data set listed under Homo sapiens [4] it was 1.6.
`C=CC(C)(C)OC[C@H]1O[C@H](O[C@@H]2C3=C([C@H](C)COC(C)=O)C[C@H](O)[C@]3(C)/C=C3/[C@@H](COC)CC[C@H]3[C@@H](C)[C@H]2O)[C@H](O)[C@@H](O)[C@@H]1O`: the outcome in the data set listed under Homo sapiens [1] and in the data set listed under Homo sapiens [5] was inactive.
With `O=C(C1=C(O)C(=O)N(c2ccc(O)cc2)C1c1ccc([N+](=O)[O-])cc1)c1ccccc1` (stereo not drawn), the outcome in the data set filed under Homo sapiens [6] was inactive. In addition, in the data set listed under Homo sapiens [2], the EC20 was 87 µM. Moreover, in data set [7], the Papp was 0.13 10^-6 cm/s. Besides, the fold change (FC) in the data set filed under Homo sapiens [4] is 1.6.
Take `O=C(C1=C(O)C(=O)N(c2ccc(O)c(C(=O)O)c2)C1c1ccc([N+](=O)[O-])cc1)c1ccc(Cl)cc1` (racemic): the concentration for an effect of 20% (EC20) in the data set listed under Homo sapiens [1] came out at 42 µM. In addition, the result in data set [8] was inactive.
As to `O=C(C1=C(O)C(=O)N(c2ccc(O)c(C(=O)O)c2)[C@H]1c1ccc([N+](=O)[O-])cc1)c1ccc(Cl)cc1`, in the data set listed under Homo sapiens [1], the EC20 was 126 µM. Also, in the data set filed under Homo sapiens [9], the result was inactive.
As for `O=C(O)c1cc(N2C(=O)C(O)=C(c3ccccc3)C2c2ccc([N+](=O)[O-])cc2)ccc1O` (single isomer, unassigned; (-)), the EC20 in the data set listed under Homo sapiens [1] was determined as 40 µM. Further, the result in the data set listed under Homo sapiens [9] was inactive. In addition, in the data set listed under Homo sapiens [3], the fold change (FC) turned out to be 1.5.
As to `O=C(C1=C(O)C(=O)N(c2ccccc2O)C1c1ccc([N+](=O)[O-])cc1)c1ccccc1` (stereo not drawn), the outcome in the data set filed under Homo sapiens [6] was inactive. Besides, the EC20 in the data set filed under Homo sapiens [2] was found to be 75 µM. Besides, the Papp in [7] is on record as 0.25 10^-6 cm/s. In addition, the fold change (FC) in the data set filed under Homo sapiens [4] turned out to be 1.4.
Turning to `O=C(C1=C(O)C(=O)N(c2ccc(O)c(C(=O)O)c2)[C@@H]1c1ccc([N+](=O)[O-])cc1)c1ccccc1`, the values for the concentration for an effect of 20% (EC20) in the data set filed under Homo sapiens [1] and in the data set filed under Homo sapiens [2] were 32 µM and 15 µM, respectively. For the same compound, the fold change (FC) amounted to 1.6 in the data set listed under Homo sapiens [3] and 2.3 in the data set filed under Homo sapiens [4].
`O=C(C1=C(O)C(=O)N(c2ccc(O)c(C(=O)O)c2)[C@@H]1c1ccc([N+](=O)[O-])cc1)c1ccc(Cl)cc1`: the EC20 in the data set filed under Homo sapiens [1] was 30 µM.
For `O=C(O)c1cc(N2C(=O)C(O)=C(Cc3ccccc3)C2c2ccc([N+](=O)[O-])cc2)ccc1O` (stereo not drawn), the EC20 came out at 82 µM in the data set listed under Homo sapiens [1] and 175 µM in the data set listed under Homo sapiens [2]. Besides, the values for the fold change (FC) in the data set listed under Homo sapiens [3] and in the data set filed under Homo sapiens [4] were 1.3 and 1.2, respectively.
Take `O=C(C1=C(O)C(=O)N(c2ccc(O)c(C(=O)O)c2)[C@H]1c1ccc([N+](=O)[O-])cc1)c1ccccc1`: in the data set filed under Homo sapiens [1], the EC20 worked out at 162 µM. Also, in the data set filed under Homo sapiens [9], the outcome was inactive. Also, the fold change (FC) in the data set filed under Homo sapiens [3] was found to be 1.2.
For the compound `O=C(C1=C(O)C(=O)N(c2ccc(O)c(C(=O)O)c2)C1c1ccc([N+](=O)[O-])cc1)c1ccccc1` (stereo not drawn), the figures for the concentration for an effect of 20% (EC20) in the data set filed under Homo sapiens [1] and in the data set filed under Homo sapiens [2] were 63 µM and 28 µM, respectively. For the same compound, the Ratio in the data set listed under Homo sapiens [10] came out at 2. Moreover, the fold change (FC) amounted to 1.4 in the data set filed under Homo sapiens [3] and 1.9 in the data set listed under Homo sapiens [4]. In addition, in data set [7], the Papp is 0.047 10^-6 cm/s.
Consider `O=C(O)c1cc(N2C(=O)C(O)=C(C(=O)c3ccccc3Cl)C2c2ccc([N+](=O)[O-])cc2)ccc1O` (stereo not drawn), for which the EC20 worked out at 96 µM in the data set listed under Homo sapiens [1] and 73 µM in the data set filed under Homo sapiens [2]. Also, the fold change (FC) in the data set listed under Homo sapiens [3] is 1.2; in the data set filed under Homo sapiens [4] it was 1.4.
For the compound `O=C(C1=C(O)C(=O)N(c2ccc(O)c(C(=O)O)c2)C1c1ccccc1)c1ccccc1` (stereo not drawn), the outcome in the data set listed under Homo sapiens [6] and in the data set listed under Homo sapiens [9] was inactive.
As for `O=C(C1=C(O)C(=O)N(c2ccc(O)c(C(=O)O)c2)C1c1ccc([N+](=O)[O-])cc1)c1cccc(OC(F)F)c1` (stereo not drawn), the outcome in the data set filed under Homo sapiens [6] and in the data set filed under Homo sapiens [9] was inactive.
On to `Nc1ccc(C2C(C(=O)c3ccccc3)=C(O)C(=O)N2c2ccc(O)c(C(=O)O)c2)cc1` (stereo not drawn), for which the outcome in the data set filed under Homo sapiens [6] and in the data set filed under Homo sapiens [9] was inactive.
For the compound `O=C(O)c1cc(N2C(=O)C(O)=C(c3ccccc3)C2c2ccc([N+](=O)[O-])cc2)ccc1O` (racemic), the 20% effect concentration (EC20) in the data set listed under Homo sapiens [1] stood at 45 µM. In addition, the result in the data set filed under Homo sapiens [9] was inactive. The fold change (FC) in the data set listed under Homo sapiens [3] amounted to 1.4.
As to `O=C(O)c1cc(N2C(=O)C(O)=C(c3ccccc3)C2c2ccc([N+](=O)[O-])cc2)ccc1O` (single isomer, unassigned; (+)), in the data set listed under Homo sapiens [9], the outcome was inactive.
